Measurements: ChEMBL document CHEMBL4043181, “A new chemotype inhibitor for the human organic cation transporter 3 (hOCT3)” (Bioorg Med Chem Lett, 2017)
pIC50: −log10 of the molar value.

Assays:
[1] = biological target: T1, Solute carrier family 22 member 2 (Homo sapiens, UniProt O15244); assay: Inhibition of human OCT2 expressed in HEK293 cells assessed as decrease in uptake of substrate [3H]MPP+ after 1 min by liquid scintillation counting method; assay type: cell-based
T1 sequence (O15244 whole entry): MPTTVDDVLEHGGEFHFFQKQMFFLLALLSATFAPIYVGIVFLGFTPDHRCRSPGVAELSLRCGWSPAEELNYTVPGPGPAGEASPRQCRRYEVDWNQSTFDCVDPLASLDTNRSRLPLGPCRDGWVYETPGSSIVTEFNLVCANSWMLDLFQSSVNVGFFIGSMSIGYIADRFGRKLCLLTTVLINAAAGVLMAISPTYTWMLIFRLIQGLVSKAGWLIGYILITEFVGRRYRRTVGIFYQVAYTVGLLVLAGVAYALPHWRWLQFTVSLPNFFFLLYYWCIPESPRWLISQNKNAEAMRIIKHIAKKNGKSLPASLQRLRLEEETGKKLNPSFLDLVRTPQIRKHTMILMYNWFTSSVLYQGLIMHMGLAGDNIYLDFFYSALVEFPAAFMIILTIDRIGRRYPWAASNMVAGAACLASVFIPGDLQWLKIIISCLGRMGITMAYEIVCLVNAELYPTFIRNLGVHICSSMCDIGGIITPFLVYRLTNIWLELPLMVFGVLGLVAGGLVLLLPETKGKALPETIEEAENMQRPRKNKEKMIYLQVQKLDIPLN
How it was run: (§1)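 Stably transfected HEK293 cells expressing hOCT1, hOCT2 or hOCT3; 1 min uptake of [3H]MPP+ (1 μM) measured across inhibitor concentrations 10^-8 to 10^-2.5 M. Signal corrected for nonspecific background in empty-vector control cells; data as mean ± SD; IC50 obtained by nonlinear regression.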

[2] = biological target: T2, Solute carrier family 22 member 1 (Homo sapiens, UniProt O15245); assay: Inhibition of human OCT1 expressed in HEK293 cells assessed as decrease in uptake of substrate [3H]MPP+ after 1 min by liquid scintillation counting method; assay type: cell-based; how it was run: as §1
T2 sequence (O15245 whole entry): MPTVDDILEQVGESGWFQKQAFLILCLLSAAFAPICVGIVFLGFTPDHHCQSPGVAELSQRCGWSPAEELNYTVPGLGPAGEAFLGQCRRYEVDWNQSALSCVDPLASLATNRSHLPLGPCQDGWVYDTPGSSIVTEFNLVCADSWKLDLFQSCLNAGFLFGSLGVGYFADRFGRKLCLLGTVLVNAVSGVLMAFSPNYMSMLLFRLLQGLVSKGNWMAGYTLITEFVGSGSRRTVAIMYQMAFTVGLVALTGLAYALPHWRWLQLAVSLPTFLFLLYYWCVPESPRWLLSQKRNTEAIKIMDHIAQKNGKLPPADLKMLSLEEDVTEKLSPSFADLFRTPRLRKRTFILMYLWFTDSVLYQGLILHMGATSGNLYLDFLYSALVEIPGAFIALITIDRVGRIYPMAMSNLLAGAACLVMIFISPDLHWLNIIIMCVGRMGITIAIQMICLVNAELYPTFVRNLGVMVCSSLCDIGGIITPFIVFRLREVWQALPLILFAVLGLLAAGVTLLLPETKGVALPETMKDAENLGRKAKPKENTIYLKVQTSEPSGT

Homo sapiens [3] = organism: Homo sapiens; assay: Selectivity ratio of IC50 for human OCT2 expressed in HEK293 cells to IC50 for human OCT3 expressed in HEK293 cells; assay type: cell-based
Homo sapiens [4] = organism: Homo sapiens; assay: Selectivity ratio of IC50 for human OCT1 expressed in HEK293 cells to IC50 for human OCT3 expressed in HEK293 cells; assay type: cell-based
[5] = biological target: T3, Solute carrier family 22 member 3 (Homo sapiens, UniProt O75751); assay: Inhibition of human OCT3 expressed in HEK293 cells assessed as decrease in uptake of substrate [3H]MPP+ after 1 min by liquid scintillation counting method; assay type: cell-based; how it was run: as §1
T3 sequence (O75751 whole entry): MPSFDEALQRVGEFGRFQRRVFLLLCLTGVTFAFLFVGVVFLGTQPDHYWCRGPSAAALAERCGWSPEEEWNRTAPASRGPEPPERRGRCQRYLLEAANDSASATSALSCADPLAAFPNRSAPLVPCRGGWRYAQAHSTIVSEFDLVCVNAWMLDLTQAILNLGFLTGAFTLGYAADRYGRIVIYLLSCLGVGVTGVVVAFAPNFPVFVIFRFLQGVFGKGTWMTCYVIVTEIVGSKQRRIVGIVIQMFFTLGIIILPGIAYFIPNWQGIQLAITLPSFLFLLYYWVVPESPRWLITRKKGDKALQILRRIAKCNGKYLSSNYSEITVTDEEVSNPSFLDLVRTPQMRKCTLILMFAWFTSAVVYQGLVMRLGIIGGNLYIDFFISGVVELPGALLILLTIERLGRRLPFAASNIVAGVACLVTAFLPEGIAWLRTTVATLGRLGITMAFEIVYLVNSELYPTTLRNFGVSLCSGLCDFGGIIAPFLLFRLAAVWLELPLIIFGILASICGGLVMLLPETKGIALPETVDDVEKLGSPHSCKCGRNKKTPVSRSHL

[6] = biological target: T3, Solute carrier family 22 member 3; assay: Competitive inhibition of human OCT3 expressed in HEK293 cells up to 25 uM in presence of varying concentration of MPP+ by Lineweaver-Burk plot analysis; assay type: cell-based
How it was run: (§2)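 HEK293 cells stably expressing hOCT3; 1 min cellular accumulation of MPP+ (1-150 μM) with or without inhibitor at two concentrations. Uptake corrected for background in non-transporter-expressing control cells. Saturation curves fitted by nonlinear regression to a mixed-model inhibition equation to define mode of inhibition; Lineweaver-Burk transforms used for display.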

[7] = biological target: T3, Solute carrier family 22 member 3; assay: Inhibition of OCT3 (unknown origin)
[8] = biological target: T3, Solute carrier family 22 member 3; assay: Competitive inhibition of human OCT3 expressed in HEK293 cells in presence of varying concentration of MPP+ by Lineweaver-Burk plot analysis; assay type: cell-based; how it was run: as §2
[9] = biological target: T3, Solute carrier family 22 member 3; assay: Competitive inhibition of human OCT3 expressed in HEK293 cells up to 10 uM in presence of varying concentration of MPP+ by Lineweaver-Burk plot analysis; assay type: cell-based; how it was run: as §2

pIC50 [1]	pIC50 [2]	pIC50 [5]	inhibition (INH) [6]	pIC50 [7]	inhibition (INH) [8]	inhibition (INH) [9]	SMILES	Ratio IC50 (Homo sapiens [3])	Ratio IC50 (Homo sapiens [4])
4.72	5.00	5.55	Active	–	–	–	N=C(N)Nc1ccc(Cl)cc1	6	< 5
4.32	4.65	4.56	–	–	–	–	N=C(N)Nc1ccc(F)cc1	< 5	< 5
4.02	3.12	3.34	–	–	–	–	N=C(N)Nc1ccc(Cc2ccccc2)cc1	< 5	< 5
–	–	–	–	2.21 to 2.66	–	–	N=C(N)N [GUANIDINE]	–	–
5.36	5.62	5.82	–	–	–	–	NC(N)=Nc1ccc(I)cc1	< 5	< 5
–	–	–	–	–	–	–	N=C(N)Nc1cccc(Cl)c1	8	< 5
4.22	4.86	5.12	–	–	–	–	NC(N)=Nc1cccc(Cl)c1	–	–
–	–	–	–	–	Active	–	C=C[C@H]1C[N@@]2CC[C@H]1C[C@H]2[C@H](O)c1ccnc2ccc(OC)cc12 [QUININE]	–	–
5.03	5.00	5.34	–	–	–	–	Cc1ccc(NC(=N)N)cc1	< 5	< 5
5.08	6.05	5.66	–	–	–	Active	CC(C)(C)c1ccc(N=C(N)N)cc1	< 5	< 5
4.95	5.20	5.32	–	–	–	–	N=C(N)Nc1ccc(Br)cc1	< 5	< 5
4.05	4.39	4.00	–	–	–	–	N=C(N)Nc1ccccc1 [PHENYLGUANIDINE]	< 5	< 5
